Data set [1] in a line: folding enthalpy; higher = less favourable; fluorescence melt of hairpins on a sequencing array, two-state fit. The following applies: sodium 0.088 M. In short, it runs like this:
(§1)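 Two-state fits, bootstrapped, provided melting temperature and folding enthalpy from Cy3 fluorescence normalised to pre-quench Cy3 and to control constructs. Library hairpins with annealed Cy3 and quencher oligos were imaged on a sequenced MiSeq flow cell in 50 mM Na-HEPES pH 8.0, 25 mM NaCl, at 2.5 °C intervals up to 60 °C. Four replicates were combined with inverse-variance weighting. A 9.35 °C upward shift was applied to fitted temperatures to match UV melts.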

Data set [2] is described as follows: melting temperature; fluorescence melt of hairpins on a sequencing array, two-state fit, raised by 9.35 °C to match UV melts. The conditions noted are these: sodium 0.088 M. The gist of the method:
as §1

GGACCCGAAAGGGATTCC ((((((....)))..))): the folding enthalpy in data set [1] is -12.2 kcal/mol. For the same sequence, in data set [2], the Tm worked out at 37.5 °C.

In the case of GGACCCGAAAGGGCCTCC ((((((....)))..))), the folding enthalpy in data set [1] is -14.7 kcal/mol. In data set [2], the Tm was determined as 57.5 °C.

With GGACCCGAAAGGGTCTCC ((((((....)))..))), the folding enthalpy in data set [1] was -7.17 kcal/mol. In addition, the Tm in data set [2] is 58.9 °C.

With GGACCCGGAAACGGGCCC ((.((((....)))).)), the folding enthalpy in data set [1] is -19.2 kcal/mol. Further, the Tm in data set [2] turned out to be 59.6 °C.

Turning to GGACCCGGAAACGGGTTC (.(((((....))))).), the folding enthalpy in data set [1] is -25.6 kcal/mol. Also, the Tm in data set [2] came out at 59.4 °C.

With GGACCTCGAAAGAGATCC (((.(((....))).))), the folding enthalpy in data set [1] is -30.6 kcal/mol. In data set [2], the Tm was found to be 46.7 °C.

Turning to GGACCTCGAAAGAGCTCC (((.(((....))).))), the folding enthalpy in data set [1] was -25.5 kcal/mol. Also, in data set [2], the Tm is 37 °C.

On to GGACGCCCGAAAGGGTCC (((..(((....)))))), for which the folding enthalpy in data set [1] was -16.2 kcal/mol. Besides, the Tm in data set [2] amounted to 43.2 °C.

Regarding GGACGCCGAAAGGCATCC (((.(((....))).))), the folding enthalpy in data set [1] is -22.6 kcal/mol. Also, the Tm in data set [2] was found to be 52.6 °C.

Turning to GGACGCGAAAGCGATCC ((((((....))).))), in data set [1], the folding enthalpy was -16.7 kcal/mol. Besides, the Tm in data set [2] is 57.4 °C.

On to GGACGCGAAAGCGTATCC ((((((....)))..))), for which, in data set [1], the folding enthalpy was -9.56 kcal/mol. Also, the Tm in data set [2] was found to be 37.4 °C.

In the case of GGACGCGAAAGCGTCTCC ((((((....)))..))), the folding enthalpy in data set [1] was -6.35 kcal/mol. The Tm in data set [2] turned out to be 62.5 °C.

GGACGCGAAAGCGTTCC ((((((....))).))): the folding enthalpy in data set [1] was -14.1 kcal/mol. Also, the Tm in data set [2] came out at 61.8 °C.

For GGACGCGGAAACGCGTTC (.(((((....))))).), the folding enthalpy in data set [1] is -16.6 kcal/mol. Also, the Tm in data set [2] worked out at 62.2 °C.

For the sequence GGACGGCGAAAGCCTTCC (((.(((....))).))), in data set [1], the folding enthalpy is -22.6 kcal/mol. In data set [2], the Tm was determined as 52.5 °C.

With GGACGGGGAAACCCACCC ((..(((....)))..)), the folding enthalpy in data set [1] is -10.4 kcal/mol. The Tm in data set [2] was 26.1 °C.

For the sequence GGACGTGGAAACACACCC ((..(((....)))..)), the folding enthalpy in data set [1] is -7.91 kcal/mol. Also, the Tm in data set [2] is 25 °C.

As for GGACGTGGAAACACGTTC (.(((((....))))).), the folding enthalpy in data set [1] is -23 kcal/mol. For the same sequence, the Tm in data set [2] was 53.7 °C.

For GGACTACGAAAGTAATCC (((.(((....))).))), in data set [1], the folding enthalpy was -33.4 kcal/mol. Besides, the Tm in data set [2] worked out at 38.7 °C.

GGACTACGAAAGTATCC (((.(((....)))))): the folding enthalpy in data set [1] was -21.5 kcal/mol. Moreover, the Tm in data set [2] was determined as 36.8 °C.

For the sequence GGACTAGCGAAAGCTTCC (((..(((....)))))), in data set [1], the folding enthalpy was -10.7 kcal/mol. In data set [2], the Tm turned out to be 27.5 °C.

As to GGACTCGAAAGAGATCC ((((((....))).))), the folding enthalpy in data set [1] is -22.1 kcal/mol. Further, the Tm in data set [2] was 44.7 °C.

In the case of GGACTCGAAAGAGGTTCC ((((((....)))..))), the folding enthalpy in data set [1] was -17.6 kcal/mol. Also, the Tm in data set [2] stood at 33.8 °C.

With GGACTCGAAAGAGTCTCC ((((((....)))..))), the folding enthalpy in data set [1] is -10.4 kcal/mol. Moreover, the Tm in data set [2] came out at 53.3 °C.

With GGACTGGGAAACCAGTCC (((((((....))))))), the folding enthalpy in data set [1] was -35.3 kcal/mol. Moreover, the Tm in data set [2] stood at 68.5 °C.

On to GGACTGGGAAACTAGTCC (((((.(....).))))), for which, in data set [1], the folding enthalpy is -32.1 kcal/mol. The Tm in data set [2] worked out at 50.2 °C.

With GGAGAAACGAAAGTTTCC (((..(((....)))))), the folding enthalpy in data set [1] was -14.1 kcal/mol. In addition, the Tm in data set [2] turned out to be 37.7 °C.

On to GGAGAAGGAAACCTCTCC (((((.(....).))))), for which the folding enthalpy in data set [1] was -28.6 kcal/mol. In addition, the Tm in data set [2] amounted to 37.7 °C.

As to GGAGACCGAAAGGTTTCC (((.(((....))).))), the folding enthalpy in data set [1] was -41.5 kcal/mol. Moreover, the Tm in data set [2] was 55.5 °C.

Turning to GGAGACGAAAGTCCCTCC ((((((....)))..))), the folding enthalpy in data set [1] was -16.3 kcal/mol. Further, the Tm in data set [2] was 49.8 °C.

Regarding GGAGACGAAAGTCTTCC ((((((....))).))), in data set [1], the folding enthalpy is -18 kcal/mol. Further, in data set [2], the Tm was 50.9 °C.

With GGAGACTCGAAAGAGTCC (((..(((....)))))), in data set [1], the folding enthalpy is -10 kcal/mol. The Tm in data set [2] was determined as 45.4 °C.

Take GGAGAGCCGAAAGGCTCC (((..(((....)))))): the folding enthalpy in data set [1] is -6.93 kcal/mol. For the same sequence, the Tm in data set [2] was 43.3 °C.

Take GGAGAGCGAAAGCTGTCC (((.(((....))).))): the folding enthalpy in data set [1] was -32.8 kcal/mol. Moreover, in data set [2], the Tm was 58.2 °C.

As for GGAGAGGCGAAAGCCTCC (((..(((....)))))), in data set [1], the folding enthalpy was -7.4 kcal/mol. The Tm in data set [2] stood at 49.5 °C.

Regarding GGAGAGGGAAACCTTTCC (((.(((....))).))), in data set [1], the folding enthalpy is -27.3 kcal/mol. The Tm in data set [2] was 38.2 °C.

Source of the values: the array DNA melting data of Ke et al. (doi:10.1101/2024.01.08.574731).
